Assay results taken from PMC3371134 (Journal of Neurochemistry, 2012).
“Also recorded” adds a separate entry of the source.

What was measured:
[1] = system: calcineurin B (CnB); test: Yeast two-hybrid; format: binding, mouse; details: LexA and VP16 fusions, lacZ reporter, X-gal
Outline: (§1)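 Mouse coding sequences (from brain cDNA) were cloned as galactose-inducible LexA and VP16 fusions and co-transformed into S260 yeast, selected on glucose Trp−/Ura− plates. Colonies on filters were switched to galactose for induction, then assayed for lacZ with X-gal. Autoactivation was checked against LexA/VP16 control vectors. Blue within 1 h was scored positive; blue at 2–4 h was scored weak.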

[2] = system: centrin 2 (Cetn2); test: Yeast two-hybrid; format: binding, mouse; details: LexA and VP16 fusions, lacZ reporter, X-gal
Outline: as §1

[3] = system: calmodulin-like 4 (Calml4); test: Yeast two-hybrid; format: binding, mouse; details: LexA and VP16 fusions, lacZ reporter, X-gal
Outline: as §1

[4] = system: calneuron 1 (Caln1); test: Yeast two-hybrid; format: binding, mouse; details: LexA and VP16 fusions, lacZ reporter, X-gal
Outline: as §1

[5] = system: calmodulin-Sepharose; test: CaM-Sepharose pulldown of Myc-tagged proteins expressed in COS-7 cells; format: binding
Outline: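 Myc-tagged mouse constructs (from brain cDNA) were expressed in COS-7 cells, grown in DMEM/10% FBS at 37°C and transfected at 80% confluency with 3 μg plasmid. After 48 h, cells were lysed 30 min at 4°C in TX-buffer (50 mM Tris-HCl pH 6.9, 0.5% Triton X-100, protease inhibitors). Cleared lysate was incubated overnight at 4°C with CaM-Sepharose, then washed 3× and detected by SDS-PAGE/anti-Myc (9E10) western blot with ECL.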

B1: Pcp4l1: small neuronal IQ motif protein, 68 amino acids, full length (protein)
chain: MSELNTKTPPAANQASDPEEKGKPGSIKKAEEEEEIDIDLTAPETEKAALAIQGKFRRFQKRKKDSSS
modifications: left off: Myc, end not stated, kept
- interaction with CnB in Y2H [1]: no binding was detected
- interaction with Cetn2 in Y2H [2]: no binding was detected
- interaction with Calml4 in Y2H [3]: no binding was detected
- interaction with Caln1 in Y2H [4]: no binding was detected
- CaM-Sepharose pulldown, calcium-replete ([5]; 5mM CaCl2, TX-buffer pH 6.9, overnight at 4°C, anti-Myc western blot): binds weakly or not at all to CaM; also recorded: interacts poorly with CaM in both low and high calcium conditions
- calcium dependence of CaM binding / overall CaM binding ([5]; 5mM CaCl2 or 5mM EGTA, summary in Discussion): little or no binding in either calcium poor or replete conditions
- CaM-Sepharose pulldown, calcium-poor ([5]; 5mM EGTA, TX-buffer pH 6.9, overnight at 4°C, anti-Myc western blot): binds weakly or not at all to CaM; also recorded: interacts poorly with CaM in both low and high calcium conditions
